ChEMBL document CHEMBL1130352, “3-[[(4-Aryl-1-piperazinyl)alkyl]cyclohexyl]-1H-indoles as dopamine D2 partial agonists and autoreceptor agonists” (J Med Chem, 1997)
pKi: −log10 of the molar value. Active and inactive are the calls of the source. The calls are words filed in the database; no cut-off is given here.

How the values were obtained:
D(2) dopamine receptor [1] = target: T1, D(2) dopamine receptor (Rattus norvegicus, UniProt P61169); experiment: In vitro binding affinity for dopamine receptor D2 on rat striatal membranes by [3H]spiperone displacement.; parameters: species or system Striatum, Membrane
T1 sequence (P61169 whole entry): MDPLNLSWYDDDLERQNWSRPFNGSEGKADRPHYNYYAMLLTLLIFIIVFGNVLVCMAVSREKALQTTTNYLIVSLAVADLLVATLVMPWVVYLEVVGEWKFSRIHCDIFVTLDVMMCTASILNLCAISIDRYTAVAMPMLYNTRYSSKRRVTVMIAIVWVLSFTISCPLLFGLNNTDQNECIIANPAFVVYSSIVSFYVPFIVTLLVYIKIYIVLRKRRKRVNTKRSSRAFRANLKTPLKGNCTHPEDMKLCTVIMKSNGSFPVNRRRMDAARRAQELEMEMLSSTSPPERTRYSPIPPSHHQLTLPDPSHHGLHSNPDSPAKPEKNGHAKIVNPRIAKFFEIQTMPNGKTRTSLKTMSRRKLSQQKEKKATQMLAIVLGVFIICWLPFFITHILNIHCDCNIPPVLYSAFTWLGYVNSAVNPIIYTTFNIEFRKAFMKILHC
Procedure, shortened: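 Displacement of [3H]spiperone (0.2 nM final) from rat striatal membranes; nonspecific binding defined with 1 μM (+)-butaclamol. IC50 determined, reported as Ki.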

Rattus norvegicus [2] = experiment: Percent reversal of DOPA levels in the striatum of gamma-butyrolactone-treated rats at 10 mg/kg by intraperitoneal route; assay type: functional
Procedure, shortened: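 Male Long Evans rats received 10 mg/kg ip 1 h before sacrifice, with GBL (750 mg/kg ip) and NSD 1015 (100 mg/kg ip) 30 min before sacrifice. Striatal DOPA was quantified by HPLC-electrochemical detection and expressed as percent reversal between GBL + NSD 1015 (0%) and vehicle + NSD 1015 (100%) controls; n = 4-5 rats.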

Rattus norvegicus [3] = species: Rattus norvegicus; experiment: Inhibition of spontaneous locomotor activity after peroral injection into rat; assay type: functional
Procedure, shortened: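 Rats dosed orally before a 30 min test in darkened cylindrical photobeam chambers. Percent inhibition of activity relative to vehicle-treated rats; ED50 with 95% confidence range from three to six doses, 6–18 animals per dose.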

Mus musculus [4] = experiment: In vivo inhibition of locomotor activity in mice following i.p. administration.; assay type: functional; details: ip
Procedure, shortened: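 Mice dosed ip, then immediately tested for 1 h in darkened cylindrical photobeam chambers. Activity expressed as percent inhibition versus vehicle-treated mice. ED50 with 95% confidence range from three to six doses, 6–18 animals per dose.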

Rattus norvegicus [5] = experiment: Inhibition of spontaneous locomotor activity after intraperitoneal injection into rat at 3 mg/kg; assay type: functional; details: ip
Rattus norvegicus [6] = experiment: Inhibition of spontaneous locomotor activity after intraperitoneal injection into rat at 30 mg/kg; assay type: functional; details: ip
Rattus norvegicus [7] = species: Rattus norvegicus; experiment: Inhibition of spontaneous locomotor activity after peroral injection into rat; Stimulation of locomotory activity; assay type: functional, organism-based
Rattus norvegicus [8] = experiment: Percent reversal of DOPA synthesis in the striatum of gamma-butyrolactone-treated rats at 10 mg/kg by intraperitoneal route; Increase; assay type: functional, organism-based; parameters: dose 10 mg/kg
Procedure, shortened: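 Male Long Evans rats given compound ip 1 h before sacrifice; GBL (750 mg/kg ip) plus NSD 1015 (100 mg/kg ip) 30 min before sacrifice. Striatal DOPA measured by HPLC with electrochemical detection. Result given as percent reversal between the GBL + NSD 1015 control (0%) and the vehicle + NSD 1015 control (100%); n = 4–5 animals.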

D(4) dopamine receptor = target: T2, D(4) dopamine receptor (Homo sapiens, UniProt P21917); experiment: In vitro binding affinity towards human recombinant Dopamine receptor D4 expressed in CHO-K1 cells was determined using [3H]spiperone as radioligand; assay type: cell-based
T2 sequence (P21917 whole entry): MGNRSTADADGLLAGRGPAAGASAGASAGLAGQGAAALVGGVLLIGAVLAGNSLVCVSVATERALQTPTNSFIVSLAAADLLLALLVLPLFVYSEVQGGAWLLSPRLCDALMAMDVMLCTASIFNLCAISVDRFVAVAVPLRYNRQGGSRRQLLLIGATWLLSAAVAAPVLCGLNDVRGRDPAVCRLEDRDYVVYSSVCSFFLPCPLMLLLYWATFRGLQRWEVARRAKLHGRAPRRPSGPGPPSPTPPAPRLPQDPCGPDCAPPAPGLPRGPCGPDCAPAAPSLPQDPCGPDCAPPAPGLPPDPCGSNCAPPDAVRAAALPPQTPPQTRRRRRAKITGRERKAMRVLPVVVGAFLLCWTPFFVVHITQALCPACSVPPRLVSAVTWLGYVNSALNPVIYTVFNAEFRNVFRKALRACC
Procedure, shortened: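 CHO K1 cells stably transfected with human recombinant DA D4.2 receptor subtype; membranes incubated with [3H]spiperone (0.2 nM final); Ki values determined.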

D(3) dopamine receptor = D(3) dopamine receptor (Homo sapiens, UniProt P35462); experiment: In vitro binding affinity towards human recombinant Dopamine receptor D3 receptor expressed in CHO-K1 cells was determined using [3H]spiperone as radioligand
D(3) dopamine receptor, sequence (P35462 whole entry): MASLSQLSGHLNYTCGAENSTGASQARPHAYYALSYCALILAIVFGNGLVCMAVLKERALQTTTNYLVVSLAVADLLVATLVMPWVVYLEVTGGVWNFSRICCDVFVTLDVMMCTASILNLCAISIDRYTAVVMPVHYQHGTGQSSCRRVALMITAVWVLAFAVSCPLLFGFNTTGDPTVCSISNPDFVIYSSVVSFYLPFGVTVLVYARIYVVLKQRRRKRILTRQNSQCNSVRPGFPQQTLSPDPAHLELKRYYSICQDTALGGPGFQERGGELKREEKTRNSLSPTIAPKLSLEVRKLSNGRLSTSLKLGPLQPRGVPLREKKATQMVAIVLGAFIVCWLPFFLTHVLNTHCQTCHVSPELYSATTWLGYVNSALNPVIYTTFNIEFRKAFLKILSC

[9] = Decrease in squirrel monkey striatal dopamine overflow measured via in vivo microdialysis after administering a dose of 3 mg/kg intraperitoneally; assay type: functional; parameters: scale not given: the % may be the effect or the level left; details: route intraperitoneal
[10] = Inhibition of sidman avoidance in squirrel monkey after peroral administration; assay type: functional; details: po
Procedure, shortened: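 Squirrel monkeys dosed orally; conditioned (Sidman) avoidance recorded for 6 h. Effect expressed as percent avoidance responding relative to control performance over the 4 h of peak effect; ED50 in mg/kg po.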

Rattus norvegicus [11] = experiment: Stereotypy in rats (intraperitoneal); assay type: functional; details: ip
Procedure, shortened: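 A trained observer rated rats for repetitive sniffing, licking and gnawing, 30 s per rat; a behaviour counted only if continuously present for at least 15 s. Rats observed 1 h after the test compound, then given the D1 agonist SKF 38393 and observed for another hour.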

Rattus norvegicus [12] = experiment: Decrease of rat striatal dopamine overflow after intraperitoneal injection of 10 mg/kg measured via in vivo microdialysis; assay type: functional; parameters: scale not given: the % may be the effect or the level left
Procedure, shortened: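 Adult male Sprague-Dawley rats (200-250 g) under urethane in a stereotaxic frame, with a 4 mm probe in striatum perfused with artificial CSF at 2 μL/min. Dialysate collected every 20 min and assayed for catecholamines by HPLC-electrochemical detection, after 10 mg/kg ip; n = 4.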

Rattus norvegicus [13] = experiment: Decrease in dopamine neuronal firing rate in rats after intraperitoneal injection of 2.5 mg/kg; assay type: functional; parameters: scale not given: the % may be the effect or the level left
D(2) dopamine receptor [14] = target: T1, D(2) dopamine receptor; experiment: Binding affinity was determined in vitro on rat striatum using [3H]N-propylnorapomorphine against Dopamine receptor D2; assay type: tissue-based
Procedure, shortened: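 Rat striatal membranes; [3H]-NPA agonist radioligand at 0.35 nM final, labelling high-affinity state D2 sites; nonspecific binding defined with 2 μM (+)-butaclamol. IC50 determined by displacement, reported as Ki (nM).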

Mus musculus [15] = experiment: Inhibition of apomorphine-induced climbing in mice after intraperitoneal injection; assay type: functional; details: ip
Procedure, shortened: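 Mice received apomorphine 1 mg/kg sc and returned to cages. Test compound or vehicle given ip 5 min later, and climbing scored 10 min after that; ED50 in mg/kg ip.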

Rattus norvegicus [16] = species: Rattus norvegicus; experiment: Compound was evaluated for ability to reverse gamma-butyrolactone (GBL)-induced sunthesis of DOPA in rat corpus striatum; assay type: functional
Procedure, shortened: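 Male Long Evans rats dosed 1 h before sacrifice; GBL 750 mg/kg ip plus NSD 1015 100 mg/kg ip given 30 min before sacrifice. Striatal DOPA measured by HPLC with electrochemical detection. ED50 read graphically as the dose giving 50% reversal of the GBL-induced rise in DOPA accumulation; 0% = GBL + NSD 1015, 100% = vehicle + NSD 1015.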

C1=C(c2c[nH]c3ccccc23)CCC(CCN2CCN(c3ccccn3)CC2)C1 (centres undefined)
pKi (D(2) dopamine receptor [1]): 6.57

Oc1ccc2[nH]cc([C@H]3CC[C@H](CCN4CCN(c5ccccn5)CC4)CC3)c2c1
Reversal (Rattus norvegicus [2]): 25%
ED50 (Rattus norvegicus [3]): > 30 mg/kg
pKi (D(2) dopamine receptor [1]): 8.07
ED50 (Mus musculus [4]): 0.6 mg/kg

c1ccc(N2CCN(C[C@H]3CC[C@@H](c4c[nH]c5ccccc54)CC3)CC2)nc1
pKi (D(2) dopamine receptor [1]): 6.91
inhibition in vivo at 3 mg/kg (Rattus norvegicus [5]): 57%
inhibition in vivo at 30 mg/kg (Rattus norvegicus [6]): 1.8%
ED50 (Mus musculus [4]): 1.2 mg/kg

Fc1ccc2[nH]cc([C@H]3CC[C@H](CCN4CCN(c5ccccn5)CC4)CC3)c2c1
Reversal (Rattus norvegicus [2]): 100%
pKi (D(2) dopamine receptor [1]): 6.96
ED50 (Mus musculus [4]): 9 mg/kg
ED50 (Rattus norvegicus [7]): Stimulant

C1=C(c2ccccc2)CCN(CC[C@H]2CC[C@@H](c3c[nH]c4ccccc43)CC2)C1
Reversal (Rattus norvegicus [2]): 5%
pKi (D(2) dopamine receptor [1]): 7.55
ED50 (Mus musculus [4]): 10.5 mg/kg

Cn1cc([C@H]2CC[C@H](CCN3CCN(c4ccccn4)CC3)CC2)c2ccccc21
pKi (D(2) dopamine receptor [1]): 7.08
ED50 (Mus musculus [4]): > 30 mg/kg

c1ccc(N2CCN([C@H]3CC[C@@H](c4c[nH]c5ccccc54)CC3)CC2)nc1
ED50 (Mus musculus [4]): > 30 mg/kg

c1ccc(N2CCN([C@H]3CC[C@H](c4c[nH]c5ccccc54)CC3)CC2)nc1
Reversal (Rattus norvegicus [2]): 38%
ED50 (Rattus norvegicus [3]): 13.7 mg/kg
pKi (D(2) dopamine receptor [1]): 6.34
ED50 (Mus musculus [4]): 1.2 mg/kg

C1=C(c2ccccc2)CC[C@H](CCN2CCN(c3ccccn3)CC2)C1
pKi (D(2) dopamine receptor [1]): 6.39

c1ccc(N2CCN(CC[C@H]3CC[C@H](c4c[nH]c5ccccc54)CC3)CC2)cc1
pKi (D(2) dopamine receptor [1]): 6.91
Reversal (Rattus norvegicus [8]): inactive
ED50 (Mus musculus [4]): 13.9 mg/kg

COc1ccc2[nH]cc([C@H]3CC[C@H](CCN4CCN(c5ccccn5)CC4)CC3)c2c1
Reversal (Rattus norvegicus [2]): 88%
ED50 (Rattus norvegicus [3]): > 30 mg/kg
pKi (D(2) dopamine receptor [1]): 7.54
ED50 (Mus musculus [4]): 2.2 mg/kg

c1ccc(N2CCN(CC[C@H]3CC[C@@H](c4c[nH]c5ccccc54)CC3)CC2)nc1
Reversal (Rattus norvegicus [2]): 60%
ED50 (Rattus norvegicus [3]): 12.2 mg/kg
pKi (D(2) dopamine receptor [1]): 6.86
ED50 (Mus musculus [4]): 4.7 mg/kg

Oc1ccc2[nH]cc(CCCCN3CC=C(c4ccccc4)CC3)c2c1 [ROXINDOLE]
Reversal (Rattus norvegicus [2]): 70%
ED50 (Rattus norvegicus [3]): 47.6 mg/kg
pKi (D(2) dopamine receptor [1]): 7.85
ED50 (Mus musculus [4]): 0.25 mg/kg

c1cnc(N2CCN(CC[C@H]3CC[C@H](c4c[nH]c5ccccc54)CC3)CC2)nc1
Reversal (Rattus norvegicus [2]): 34%
ED50 (Rattus norvegicus [3]): 18.6 mg/kg
pKi (D(2) dopamine receptor [1]): 6.79
ED50 (Mus musculus [4]): 3.3 mg/kg

C1=C(c2cccs2)CCN(CC[C@H]2CC[C@H](c3c[nH]c4ccccc43)CC2)C1
pKi (D(2) dopamine receptor [1]): 6.20
ED50 (Mus musculus [4]): 11.6 mg/kg

C1=C(c2ccccc2)CCN(CC[C@H]2CC[C@H](c3c[nH]c4ccccc43)CC2)C1
ED50 (Rattus norvegicus [3]): > 30 mg/kg
pKi (D(2) dopamine receptor [1]): 8.06
Reversal (Rattus norvegicus [8]): inactive
ED50 (Mus musculus [4]): 7.2 mg/kg

c1ccc(N2CCN(CC[C@H]3CC[C@H](c4c[nH]c5ccccc54)CC3)CC2)nc1
Reversal (Rattus norvegicus [2]): 44%
pKi (D(4) dopamine receptor): 7.14
ED50 (Rattus norvegicus [3]): 4.8 mg/kg
pKi (D(3) dopamine receptor): 7.54
Activity [9]: 38%
pKi (D(2) dopamine receptor [1]): 7.30
ED50 [10]: 1 mg/kg
ED50 (Rattus norvegicus [11]): > 24 mg/kg
Activity (Rattus norvegicus [12]): 33%
Activity (Rattus norvegicus [13]): 100%
ED50 (Mus musculus [4]): 1.4 mg/kg
pKi (D(2) dopamine receptor [14]): 8.59
ED50 (Mus musculus [15]): > 30 mg/kg
ED50 (Rattus norvegicus [16]): 6.6 mg/kg

c1ccc(N2CCN(C[C@H]3CC[C@H](c4c[nH]c5ccccc54)CC3)CC2)nc1
Reversal (Rattus norvegicus [2]): 81%
ED50 (Rattus norvegicus [3]): 8.8 mg/kg
pKi (D(2) dopamine receptor [1]): 7.07
ED50 (Mus musculus [4]): 2.3 mg/kg

Fc1ccc(N2CCN(CC[C@H]3CC[C@H](c4c[nH]c5ccccc54)CC3)CC2)cc1
pKi (D(2) dopamine receptor [1]): 6.19
ED50 (Mus musculus [4]): > 30 mg/kg
